Among the data in ChEMBL document CHEMBL5532718, “Identification and Evaluation of Reversible Covalent Binders to Cys55 of Bfl-1 from a DNA-Encoded Chemical Library Screen” (ACS Med Chem Lett, 2024) are logD, IC50 and Ki values, retold here.

Bounds are passed on as bounds.

One may read the logD as lipophilicity at a set pH, counting ionised and neutral species. Broadly, the IC50 is the midpoint of a concentration-inhibition curve. As a reminder, the Ki is the equilibrium dissociation constant of an inhibitor or competing ligand from its target.

A short description of data set [1]: Lipophilicity, logD of compound in octanol/water at pH 7.4 by shake-flask method. It counts as physicochemical.
The target of data set [2] is T1, Bcl-2-related protein A1 (Homo sapiens, UniProt Q16548).
T1 sequence (Q16548 whole entry): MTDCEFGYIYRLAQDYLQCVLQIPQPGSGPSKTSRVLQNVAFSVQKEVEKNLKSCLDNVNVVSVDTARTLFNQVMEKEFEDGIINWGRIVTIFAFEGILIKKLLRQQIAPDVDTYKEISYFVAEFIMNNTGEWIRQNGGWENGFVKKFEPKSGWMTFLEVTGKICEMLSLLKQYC
Description: Inhibition of N-terminal His6-tagged recombinant human Bfl-1 (1 to 151 residues) expressed in Escherichia coli BL21-Gold (DE3) using HyLite Fluor 647-labeled BIM peptide as substrate incubated for 120 mins by TR-FRET assay. An outline of the steps:
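Bfl-1 binding read as displacement of a labeled BIM peptide probe in a TR-FRET assay, reported as IC50 in μM.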
On the technique in general: Time-resolved FRET reads energy transfer from a long-lived donor to a nearby acceptor.

Data set [3] addresses Induced myeloid leukemia cell differentiation protein Mcl-1 (Homo sapiens, UniProt Q07820). Kind of data set: Inhibition of Mcl-1 (unknown origin) incubated for 120 mins by TR-FRET assay.
The target in data set [4] is Apoptosis regulator Bcl-2 (Homo sapiens, UniProt P10415). Description: Inhibition of Bcl-2 (unknown origin) incubated for 120 mins by TR-FRET assay.
Sequence of Apoptosis regulator Bcl-2 (P10415 whole entry, the tested form may be a part): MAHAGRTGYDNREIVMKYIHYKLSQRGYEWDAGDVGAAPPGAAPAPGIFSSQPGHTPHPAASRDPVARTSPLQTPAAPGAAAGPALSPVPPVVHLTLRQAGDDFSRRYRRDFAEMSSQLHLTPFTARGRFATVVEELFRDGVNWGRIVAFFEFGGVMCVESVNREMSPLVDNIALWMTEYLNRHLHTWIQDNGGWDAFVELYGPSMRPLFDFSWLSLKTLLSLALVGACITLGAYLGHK
The target in data set [5] is T1, Bcl-2-related protein A1. Kind of data set: Binding affinity of N-terminal His6-tagged recombinant human Bfl-1 (1 to 151 residues) expressed in Escherichia coli BL21-Gold (DE3) assessed as inhibition constant by MS analysis.
The target of a further data set is Bcl-2-like protein 1 (Homo sapiens, UniProt Q07817). Kind of data set: Inhibition of Bcl-xl (unknown origin) incubated for 120 mins by TR-FRET assay.
Sequence of Bcl-2-like protein 1 (Q07817 whole entry): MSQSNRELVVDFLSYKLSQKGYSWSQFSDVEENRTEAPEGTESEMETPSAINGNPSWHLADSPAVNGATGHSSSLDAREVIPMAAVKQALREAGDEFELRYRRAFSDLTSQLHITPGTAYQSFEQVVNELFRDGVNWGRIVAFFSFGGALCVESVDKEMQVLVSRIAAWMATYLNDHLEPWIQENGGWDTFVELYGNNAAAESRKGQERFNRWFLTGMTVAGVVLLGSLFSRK

Sequence of Induced myeloid leukemia cell differentiation protein Mcl-1 (Q07820 whole entry): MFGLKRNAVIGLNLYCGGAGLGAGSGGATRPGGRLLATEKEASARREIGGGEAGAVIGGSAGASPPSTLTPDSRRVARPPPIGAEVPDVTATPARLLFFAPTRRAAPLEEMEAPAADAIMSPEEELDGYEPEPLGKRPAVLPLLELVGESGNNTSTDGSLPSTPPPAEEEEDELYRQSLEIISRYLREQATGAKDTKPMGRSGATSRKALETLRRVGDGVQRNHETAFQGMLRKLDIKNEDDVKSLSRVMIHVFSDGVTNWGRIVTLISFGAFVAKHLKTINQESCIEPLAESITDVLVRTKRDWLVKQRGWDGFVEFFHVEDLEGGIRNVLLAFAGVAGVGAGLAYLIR

Consider `CP(C)(=O)c1ccccc1/C=C(\C#N)C(=O)NCCc1ccc(Cl)cc1`, for which, in data set [1], the logD stood at 2.3. For the same compound, the IC50 at Bcl-2-related protein A1 [2] is 54 µM.

For `CN(C)C(=O)c1ccccc1/C=C(\C#N)C(=O)NC(Cc1ccc(C(F)(F)F)cc1)C(=O)N(C)C` (racemic), in data set [1], the logD stood at 2.2. At Bcl-2-related protein A1 [2], the IC50 was over 100 µM.

`CP(C)(=O)c1ccccc1/C=C(\C#N)C(=O)NCC1(c2ccccc2)CC1` had a logD in data set [1] of 2. Also, the IC50 at Bcl-2-related protein A1 [2] worked out at 50 µM.

With `CN(C)C(=O)[C@@H](Cc1ccc(C(F)(F)F)cc1)NC(=O)/C(C#N)=C/c1ccccc1P(C)(C)=O`, the log distribution coefficient (logD) in data set [1] is 2.1. At Bcl-2-related protein A1 [2], the IC50 is over 100 µM.

On to `CN(C)C(=O)[C@H](Cc1ccc(C(F)(F)F)cc1)NC(=O)/C(C#N)=C/c1ccccc1`, for which the logD in data set [1] was determined as 3.9. For the same compound, the IC50 at Bcl-2-related protein A1 [2] is over 100 µM.

In data set [1], `CP(C)(=O)c1ccccc1/C=C(\C#N)C(=O)NCCc1ccc(C(F)(F)F)cc1` gave a logD of 2.7. Moreover, the IC50 at Bcl-2-related protein A1 [2] was 23 µM.

As for `CN(C)C(=O)[C@H](Cc1ccc(C(F)(F)F)cc1)NC(=O)/C(C#N)=C/c1ccccc1P(C)(C)=O`, in data set [1], the logD was found to be 2. In addition, the IC50 on Bcl-2-related protein A1 [2] was 29 µM; in data set [3], over 100 µM; in data set [4] it was over 100 µM; against Bcl-2-like protein 1, over 100 µM. Besides, the Ki at Bcl-2-related protein A1 [5] stood at 5.4 µM.

`CP(C)(=O)c1ccccc1/C=C(\C#N)C(=O)NCC1(c2ccc(C(F)(F)F)cc2)CC1`: the logD in data set [1] was determined as 3. In addition, the IC50 on Bcl-2-related protein A1 [2] worked out at 4.3 µM.

`CN(C)C(=O)[C@H](Cc1ccc(C(F)(F)F)cc1)NC(=O)/C(C#N)=C/c1ccccc1S(C)(=O)=O` returned a logD in data set [1] of 2.6. The IC50 at Bcl-2-related protein A1 [2] was over 100 µM.

Take `CP(C)(=O)c1ccccc1/C=C(\C#N)C(=O)NCCc1ccc(Cl)c(Cl)c1`: the logD in data set [1] turned out to be 1.9. On Bcl-2-related protein A1 [2], the IC50 amounted to 27 µM.

With `CN(C)C(=O)[C@H](Cc1ccc(C(F)(F)F)cc1)NC(=O)/C(C#N)=C/c1cccc(P(C)(C)=O)c1`, the logD in data set [1] was 2.2. Also, the IC50 at Bcl-2-related protein A1 [2] is over 100 µM.

For the compound `CN(C)C(=O)[C@H](Cc1ccc(C(F)(F)F)cc1)NC(=O)/C(C#N)=C/c1ccc(P(C)(C)=O)cc1`, the pH-dependent lipophilicity (logD) in data set [1] amounted to 2.1. In addition, on Bcl-2-related protein A1 [2], the IC50 is over 100 µM.

The compound `CP(C)(=O)c1ccccc1/C=C(\C#N)C(=O)NCCc1ccccc1` registered a logD in data set [1] of 1.7. For the same compound, the IC50 at Bcl-2-related protein A1 [2] was over 100 µM.

As to `CN(C)C(=O)C(Cc1ccc(C(F)(F)F)cc1)NC(=O)/C(C#N)=C/c1ccccc1S(=O)(=O)N(C)C` (racemic), the logD in data set [1] was 3.2. For the same compound, the IC50 on Bcl-2-related protein A1 [2] is over 100 µM.
